# A selection: hits, their analogues and other compounds. The true share with any hit is near 8.8%.
# M1 antag – antagonists of rat M1 muscarinic receptor; B-score at 10 µM; AID 628; P08482; 64,000 compounds, 3.4% hits; CHO-M1 cells, Fluo-4 calcium, ACh EC80 antagonist mode; hits give low values;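 active means calcium fluorescence response, raw or row-and-column corrected B-score, differing from the plate sample mean either way at a set confidence level, mostly lower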
# RORA act – activators of human nuclear receptor RORA; P35398; CHO-K1 Gal4-RORA LBD luciferase reporter, luminescence; percent increase over mock-subtracted basal signal; activation, % at 10 µM; 65,000 compounds, 1.5% hits;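 active means activation above the mean of all tested compounds plus 3 SD, cut at about 49% in these data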;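 further: 0% = DMSO-treated RORA cells and 100% = added signal equal to DMSO minus mock-transfected cells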
# Target sequence (P35398 whole entry, looked up, the tested form may be a part): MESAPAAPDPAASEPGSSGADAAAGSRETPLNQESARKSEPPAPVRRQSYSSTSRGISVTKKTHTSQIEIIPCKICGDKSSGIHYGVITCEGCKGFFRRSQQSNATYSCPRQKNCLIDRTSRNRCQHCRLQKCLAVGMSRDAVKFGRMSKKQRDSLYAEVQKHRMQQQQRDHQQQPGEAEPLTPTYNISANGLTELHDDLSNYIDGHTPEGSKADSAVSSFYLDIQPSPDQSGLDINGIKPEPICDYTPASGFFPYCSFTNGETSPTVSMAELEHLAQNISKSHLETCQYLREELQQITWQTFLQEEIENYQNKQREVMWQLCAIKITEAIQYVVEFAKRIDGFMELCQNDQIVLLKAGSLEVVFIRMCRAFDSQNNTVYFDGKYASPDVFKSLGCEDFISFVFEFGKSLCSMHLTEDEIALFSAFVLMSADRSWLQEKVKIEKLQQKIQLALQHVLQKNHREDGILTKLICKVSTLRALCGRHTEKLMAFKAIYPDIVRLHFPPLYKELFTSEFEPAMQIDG
# SF1 activator – activates the human nuclear receptor SF-1. 65,000 compounds, 1.9% hits. AID 522. Q13285. activation, % at 10 µM. CHO-K1 Gal4-SF-1 LBD luciferase reporter; % increase over DMSO SF-1-specific signal;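 active means activation above the mean activation of all tested compounds plus 3 SD, cut at about 50% in these data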
#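 Compound – one dose, 10 µM compound, 1% DMSO · Test system – transient Gal4-SF-1 LBD reporter, CHO-K1 · Input – 4,000 cells in each well · Read-out basis – percent activation relative to DMSO median and mock-transfected background · Replicates – single measurement per compound · Technique – steady-glow luciferase luminescence, read after 15 min reagent incubation · Timing – 20 h compound treatment, 37 °C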
# M1 agonist – agonists of M1 muscarinic receptor. 64,000 compounds, 3% hits. B-score at 10 µM. CHO-M1 cells, Fluo-4 calcium fluorescence, agonist mode; hits give high values;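 active means fluorescence rise, raw or as B-score row- and column-corrected plate score, outside the 99.7% band of its plate's samples, either direction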
# S1P1 ag-PAM – activates or potentiates agonism at human S1P1 receptor; P21453; S1P1 CRE-bla cells, forskolin, beta-lactamase FRET, potentiator mode; S1P1 agonist co-added at EC20, 2 nM; 100% = saturating reference agonist, 0% = basal; activation, % at 9.5 µM; 56,000 compounds, 0.57% hits; AID 449;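 active means activation above a cutoff set at the mean activation of all tested compounds plus 3 SD, cut at about 54% in these data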;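 further: forskolin at 4 µM as EC80 and the EC20 agonist is SEW2871; 100% = SEW2871 at its EC100 plus forskolin at EC80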
# S1P3 ag – S1P3 (human) receptor agonism; activation, % at 4.5 µM; Q99500; 60,000 compounds, 0.1% hits; S1P3 NFAT-BLA reporter cells, FRET ratio; relative to 1 µM S1P, basal subtracted; AID 373;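 active means activation above the screen-wide mean plus 3 SD, cut at about 4.5% in these data, passing the limit was not always enough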
#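 Material: Human S1P3 NFAT-BLA reporter CHO cells | Incubation: Overnight plating, 4 h compound 37 °C, 2 h substrate RT | Signal: FRET β-lactamase substrate fluorescence, excitation 405 nm, 460/535 nm emission ratio, background-subtracted | Compound: 4.5 µM final, single dose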
# The depositor's hits bear a star; / = no result shown.
SMILES,M1 antag,RORA act,SF1 activator,M1 agonist,S1P1 ag-PAM,S1P3 ag
CCCc1cc(=O)n2[nH]c(-c3ccc(C)cc3)cc2n1,-0.16,79*,26,0.44,-34,0
c1coc(-c2nnc(NC3=NCCC3)o2)c1,-0.024,32,61*,-0.58,-5,0
COC(=O)c1ccc(Oc2cc(C)nc(SC)n2)cc1,0.15,58*,71*,0.19,/,-1
O=C(Nc1ccccn1)C1CCN(S(=O)(=O)c2cccs2)CC1,-0.46,4,-5,-1.6,5,5
CN(C)c1ccc(NC(=O)CN2CCN(S(=O)(=O)c3cc(Cl)ccc3Cl)CC2)cc1,-0.8,8,19,-0.52,12,-2
CCCCOc1ccc(-c2nc(-c3cccnc3)no2)cc1,0.79,30,31,0.46,/,-1
CCOc1ccc(C(=O)c2nc3c(n2O)CCCC3)cc1,/,-21,-13,/,-27,-1
COc1ccc(-c2cn3c4c(sc3n2)CCCC4)cc1,0.42,-31,-23,-0.24,/,0
CCOC(=O)CN(C(=O)CSc1nnc(-c2cccc(OC)c2)o1)c1ccc(F)cc1,0.0014,-10,-11,-0.25,82*,0
COc1cccc(OCC(O)CO)c1 (stereo not given),0.27,-21,-20,-0.5,-11,0
CCc1ccc(C(=O)NC2CCCCC2)s1,0.18,55*,59*,0.55,9,-1
COc1ccc(C2C3=C(CC(C)(C)CC3=O)Oc3ncn4nc(-c5cccnc5)nc4c32)cc1 (stereo not given),0.85,-21,-10,-0.013,-24,-1
CS(=O)(=O)N1CCC(C(=O)Nc2ccc(Br)cc2F)CC1,0.66,8,4,1.8,-8,1
CN=C(NC#N)SCC(=O)c1ccc(Cl)cc1Cl,0.084,39,-12,-0.13,82*,0
COc1ccc(-c2cc(-c3ccc(OC)cc3)[nH]n2)cc1,-1.9,65*,42,-0.28,-11,-1
CSc1nc2ccc3nc(NC(=O)c4cccs4)sc3c2s1,0.41,39,64*,-0.7,-2,0
Cc1c(-n2c(CN3C(=O)c4ccccc4C3=O)nc3ccccc3c2=O)c(=O)n(-c2ccccc2)n1C,1.5*,-5,-14,-1.5,-11,0
O=C(CSc1nnc(-c2cccs2)n1CC1CCCO1)c1cc2ccccc2o1 (stereo not given),-0.49,4,-15,0.24,18,-1
Cc1cc(NC(=O)c2cnn3cccnc23)no1,0.81*,19,32,0.07,-8,-1
O=C(CC(=O)N1CCN(c2ccccn2)CC1)Nc1ccc2nc3n(c(=O)c2c1)CCCCC3,0.52,5,1,-0.059,-32,0
COC(=O)[C@@H](NC(=O)Nc1ccccc1F)C(C)C,1.6*,-13,6,1.5,-23,-1
O=C(NCCN1C(=O)C2C3C=CC(C3)C2C1=O)Nc1ccc(Br)cc1 (stereo not given),0.32,84*,84*,-0.47,-3,0
N#Cc1nc(-c2ccco2)oc1N1CCc2ccccc2C1,0.73,-14,-9,3.9*,5,0
CCn1nnc(NC(=O)c2cc3ccccc3o2)n1,3.4*,-7,12,0.21,-6,0
CC1CC(C)CN(S(=O)(=O)c2ccc(C(=O)NCCCn3ccnc3)cc2)C1 (stereo not given),-0.74,18,17,0.24,-16,0
SMILES,M1 antag,RORA act,SF1 activator,M1 agonist,S1P1 ag-PAM,S1P3 ag
CCCN(CCC)CCNC(=O)c1cc2c(=O)n(C)c3ccccc3c2n1C,-1.7,20,21,0.33,-25,-1
Brc1ccc(-c2nc(-c3ccncc3)no2)o1,0.95,27,50*,1.4,/,-1
CC(=O)c1ccc(Oc2ncnc3sccc23)c(CN2CCOCC2)c1,0.029,-21,1,-2.8*,-18,0
Nc1c(Br)cc(Br)c(N2CCCC2=O)c1Br,/,-7,-6,/,-28,1
COCCn1c(C)cc(C(=O)CSc2nnc3ccccn23)c1C,0.12,-46,-30,-0.022,-16,0
CCOC(=O)Cc1nnc(NC(=O)c2ccccc2OC)s1,0.24,-4,-13,-0.98,-13,0
Cc1cc(N)n2ncc(-c3ccccc3)c2n1,0.17,88*,75*,0.86,/,/

# High-throughput results deposited in PubChem BioAssay by several laboratories.
